Assay results collected from several papers.
Target: Serine/threonine-protein kinase 24 (STK24, Homo sapiens, UniProt Q9Y6E0)

O=C(NCc1ncc(C(F)(F)F)cc1Cl)c1ccc2c(c1)C1(CCS(=O)(=O)CC1)[C@@H](C1CC1)N2S(=O)(=O)c1ccc(F)cc1 — remaining binding (cell-free assay; competition with immobilised ligand; 1 µM): 100%
F[C@@H]1CCN(c2nccc(-c3cnn4ncccc34)n2)C1 — remaining binding (binding; 1 µM): 93%
C[C@H](c1cccc(C#N)c1)n1cc(Cl)cc(C(N)=O)c1=N — remaining binding (cell-free assay; competition with immobilised ligand; 1 µM): 89%
CN(C)c1nccc(-c2cnn3ncccc23)n1 — remaining binding (binding; 1 µM): 100%
COc1cnc(Nc2cccc(S(N)(=O)=O)c2)nc1N1CCN(c2ccccc2)CC1 — remaining binding (binding; competition with immobilised ligand; 1 µM): 82%
c1cnn2ncc(-c3ccnc(N4CCC45COC5)n3)c2c1 — remaining binding (binding; 1 µM): 74%
FC(F)(F)Oc1cccc(-c2cnc3ccc(-c4ccncc4)nn23)c1 — remaining binding (cell-free assay; competition with immobilised ligand; 5 µM): 86%
CN(C)c1nccc(-c2cnc3ncccn23)n1 — remaining binding (binding; 1 µM): 94%
Nc1ncc2c(n1)-c1c([nH]c3ccc(C#CC4CC4)cc13)CCCC2 — remaining binding (binding; competition with immobilised ligand; 1 µM): 80%
O=C(c1ccc(Nc2ncc(Cl)c(-c3cc4ccccc4s3)n2)cc1)N1CCC(N2CCCC2)CC1 — remaining binding (binding; competition with immobilised ligand; 1 µM): 92%
FC(F)(F)c1ccc2c(c1)nc(-c1cccnc1)n2C1CC1 — remaining binding (cell-free assay; competition with immobilised ligand; 1 µM): 100%
O=C(NCCCN1CCOCC1)c1ccc(Nc2ncc(Cl)c(-c3ccc(Cl)s3)n2)cc1 — remaining binding (binding; competition with immobilised ligand; 1 µM): 17%
O=C(NC[C@@H]1[C@H]2CN(C(=O)OCc3cc(C(F)(F)F)cc(C(F)(F)F)c3)C[C@@H]12)c1ccc2[nH]nnc2c1 — remaining binding (cell-free assay; competition with immobilised ligand; 1 µM): 90%
N[C@H]1CCN(c2nccc(-c3cnn4ncccc34)n2)C1 — remaining binding (binding; 1 µM): 83%
COc1ncc2cc3ccccc3nc2c1C#N — remaining binding (cell-free assay; competition with immobilised ligand; 5 µM): 97%
CN(C(=O)c1ccccc1)c1cc(N(C)c2ccc3c(c2)CCc2ccc(C(=O)NCCN4CCOCC4)cc2C3=O)ccc1F — remaining binding (cell-free assay; competition with immobilised ligand; 1 µM): 100%
O=C(c1ccc(Nc2ncc(Cl)c(-c3ccc(Cl)s3)n2)cc1)N1CCC(N2CCCC2)CC1 — remaining binding (binding; competition with immobilised ligand; 1 µM): 44%
CCS(=O)(=O)c1cc2cc(C[C@](O)(CC(C)(C)c3ccc(F)cc3C(N)=O)C(F)(F)F)[nH]c2cn1 — remaining binding (cell-free assay; competition with immobilised ligand; 1 µM): 86%
O=C(Nc1c[nH]nc1C(=O)NC1CCNCC1)c1cc(F)cc(F)c1 — remaining binding (binding; competition with immobilised ligand; 1 µM): 91%
